Reference: article PMC2587450 (International journal of cancer. Journal international du …, 2008)

How the values were obtained:
[1] = cited from earlier work
α1β1 integrin = details: reduced disulfide bonds, cysteines blocked with vinylpyridine; cited from earlier work
[2] = system: MV3 melanoma-induced angiogenesis; experiment: MV3 tumor-induced angiogenesis in quail embryonic CAM; format: in vivo, Japanese quail (Coturnix coturnix japonica); details: MV3 on quail CAM, 20 μg daily, day 12
Method in brief: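 Japanese quail eggs ethanol-cleaned, kept at 37°C without CO₂ to embryonic day 3, then opened and contents moved to 6-well plates at 37°C. Day 6: MV3 cells (1 × 10⁷/50 μl PBS) applied onto CAM; after 24 h growth, 20 μg test compound per 50 μl PBS daily. Tumors excised and weighed; remaining membrane slide-mounted, fractal dimension (Df) measured in square area opposite the tumor.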

[3] = format: in vivo, mouse; details: mice
dHMVEC [4] = experiment: Apoptosis assays in dHMVEC; format: cell-based, human; details: 2 μM
Method in brief: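 Primary adult dermal microvascular endothelial cells (passages 5–8, complete EBM-2). Annexin V: 2 μM test compound 16 h in complete EBM-2, cells detached, annexin V-FITC stained, two-colour flow cytometry within 1 h. Caspase 3: ±2 μM 16 h in complete medium, vincristine 50 μg/ml as positive control, lysates read by colorimetric ELISA at 450 nm. Morphology: 90% confluent cells, 2 μM 24 h, 2% paraformaldehyde-fixed, phase contrast 200×.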

B16F10 = experiment: Apoptosis in B16F10 melanoma cell line; format: cell-based; details: B16F10 mouse melanoma cell line (data not shown)
MV3 = experiment: Apoptosis in MV3 melanoma cell line; format: cell-based; details: MV3 human melanoma cell line (data not shown)
[5] = format: in vivo, mouse; details: mice, Western blot, variety of time intervals
B16F10 mouse melanoma = experiment: B16F10 melanoma growth in syngeneic C57BL/6 mice; format: in vivo; details: for effect on tumor growth, i.p. route: B16F10 melanoma model
Method in brief: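 Daily caliper volumes (width² × length × 0.52). Formalin-fixed paraffin 5-μm sections: anti-von Willebrand factor vessels counted in 10 high-power fields (400×) and averaged, blinded, 3 investigators; colorimetric TUNEL; S.D. from 5 animals.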

dHMVEC [6] = experiment: dHMVEC proliferation assay; format: cell-based, human; details: BrdUrd, induced by 2% FBS or 50 ng/ml hrVEGF or vpVEGF, 2 μM obtustatin for VEGF

Row | Molecule | half life time [1] | change of activity against α1β1 integrin versus native obtustatin (α1β1 integrin) | tumor-induced angiogenesis, angiogenesis index as fractal dimension (Df) [2] | behavioral signs and body weight ([3]; single i.v. doses up to 20 mg/kg, 10 days observation) | H&E sections of liver ([3]; single i.v., 10 mg/kg and 20 mg/kg groups, after 10 days) | H&E sections of spleen ([3]; single i.v., 20 mg/kg group, after 10 days) | H&E sections of brain, lung, kidney, liver and spleen ([3]; single i.v., all concentrations up to 7 mg/kg, after 10 days) | caspase 8, fluorescent ELISA and Western blot (dHMVEC [4]; 2 hours) | caspase 3, colorimetric ELISA and Western blot (dHMVEC [4]; 16 hours (ELISA)) | annexin V binding (early apoptosis), flow cytometry (dHMVEC [4]; 16 hours, complete EBM-2 media) | cell morphology (dHMVEC [4]; 24 hours, complete medium with 5% FBS) | apoptosis induction (B16F10) | apoptosis induction (MV3) | detection in blood plasma after i.p. injection [5] | effect on tumor growth, i.p. route (B16F10 mouse melanoma; 2.5 mg/kg i.p. (data not shown)) | effect on tumor growth, i.p. route (B16F10 mouse melanoma; 5 mg/kg i.p. (data not shown)) | vessel number in paraffin sections of tumor (anti-von Willebrand factor) (B16F10 mouse melanoma; B16F10 melanoma, obtustatin treated animals vs control) | TUNEL staining of endothelial cells in tumor sections (B16F10 mouse melanoma; B16F10 melanoma, obtustatin-treated animals) | body weight during multiple injections (B16F10 mouse melanoma; melanoma experiments in mice, 5 and 2.5 mg/kg i.v., multiple injections) | endothelial cell proliferation (dHMVEC [6])
1 | O=c1[nH]cc(F)c(=O)[nH]1 [5-fluorouracil (5-FU), 5-fluorouracil] | about 100 minutes | – | – | – | – | – | – | – | – | – | – | – | – | – | – | – | – | – | – | –
2 | Ethylpyridylated(EP)-obtustatin [EP-obtustatin] | – | over four orders of magnitude decreasing activity | no activity | – | – | – | – | – | – | – | – | – | – | – | – | – | – | – | – | –
3 | obtustatin | – | – | significantly diminished | did not reveal any toxic side effects | small areas of inflammations and necrotic patches in liver | significant necrotic patches in all animals | no effects | appears to be activated | release of caspase 3 | annexin V binds to the surface of dHMVEC | typical apoptotic morphology | no apoptotic properties | no apoptotic properties | not detectable | no effect on tumor growth | only slightly, close to no significant ratio tumor suppression | significant reduction of vessel number | positive staining of DNA strand breaks | did not show any changes in body weight | potent inhibitor of endothelial cell proliferation
